Measurements reported in ChEMBL document CHEMBL4346736, “Anti-proliferative activity and structure-activity relationship of honokiol derivatives” (Bioorg Med Chem, 2019).

Key:
[1] = Partition coefficient, log P of the compound; format: physicochemical; conditions: octanol/water
[2] = system: K562; experiment: Antiproliferative activity against human K562 cells after 48 hrs by MTT assay; format: functional, cell-based; conditions: K562, 48 h
In short: (§1)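 Cells from the Institute of Cell Biology, CAS (Shanghai), grown in RPMI-1640 with 10% FBS and 100 U/mL penicillin-streptomycin at 37 °C under 5% CO2. Cells were exposed to compounds for 48 h, and viability was read by MTT (or MTS). IC50, the concentration giving 50% inhibition, was calculated by the Logit method. Data are representative of 3 independent experiments.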

[3] = system: A549; experiment: Antiproliferative activity against human A549 cells after 48 hrs by MTT assay; format: functional, cell-based; conditions: A549, 48 h; in short: as §1
[4] = system: HepG2; experiment: Antiproliferative activity against human HepG2 cells after 48 hrs by MTT assay; format: functional, cell-based; conditions: HepG2, 48 h; in short: as §1
[5] = system: HepG2; experiment: Antiproliferative activity against human HepG2 cells; format: functional, cell-based; in short: as §1
[6] = system: K562; experiment: Antiproliferative activity against human K562 cells; format: functional, cell-based; in short: as §1
[7] = system: HepG2; experiment: Antiproliferative activity against human HepG2 cells after 72 hrs by MTT assay; format: functional, cell-based; conditions: HepG2, 72 h
[8] = system: HCT-116; experiment: Antiproliferative activity against human HCT116 cells after 72 hrs by MTT assay; format: functional, cell-based; conditions: HCT-116, 72 h
[9] = system: NCI-H1975; experiment: Antiproliferative activity against human NCI-H1975 cells after 72 hrs by MTT assay; format: functional, cell-based; conditions: NCI-H1975, 72 h

Row | SMILES | logP [1] | further results
1 | C/C=C/c1ccc(O)c(-c2cc(/C=C/C)ccc2O)c1 | 5.36 | –
2 | C=CCc1cc(O)c(O)c(-c2cc(CC=C)cc(O)c2O)c1 | 3.76 | –
3 | C=CCc1cccc(-c2cccc(CC=C)c2O)c1O | 4.75 | –
4 | C=CCc1ccc(O)c(-c2ccc(OCC)c(CC=C)c2)c1 | 5.45 | –
5 | C=CCc1ccc(OCC)c(-c2ccc(O)c(CC=C)c2)c1 | 5.66 | –
6 | C=CCc1cc(C=O)c(OC)c(-c2ccc(O)c(CC=C)c2)c1 | 5 | –
7 | C=CCc1cc(C=O)c(OC)c(-c2ccc(OC)c(CC=C)c2)c1 | 5.07 | –
8 | C=CCc1cc(C=O)c(OCC)c(-c2ccc(OCC)c(CC=C)c2)c1 | 5.82 | –
9 | C=CCc1cc(CO)c(O)c(-c2ccc(O)c(CC=C)c2)c1 | 4.27 | –
10 | C=CCc1cc(CO)c(O)c(-c2cc(CO)c(O)c(CC=C)c2)c1 | 3.33 | –
11 | C=CCc1ccc(OC)c(-c2cc(CC=C)ccc2OC)c1 | 5.35 | –
12 | Oc1ccccc1-c1ccccc1O | 3.2 | –
13 | C=CCc1cc(Br)c(O)c(-c2ccc(OC)c(CC=C)c2)c1 | 5.81 | –
14 | C=CCc1cc(-c2ccc(OC)c(CC=C)c2)c(O)c(-c2ccc(OC)c(CC=C)c2)c1 | 7.61 | –
15 | C=CCc1cc(-c2ccc(OC)c(CC=C)c2)ccc1O | 5.28 | –
16 | C=CCc1cc(-c2cccc(CC=C)c2O)ccc1OC | 5.05 | –
17 | C=CCc1ccc(O)c(-c2cccc(CC=C)c2O)c1 | 4.77 | –
18 | C=CCc1cc(C(C)(C)c2ccc(O)c(CC=C)c2)ccc1O | 5.8 | –
19 | C=CCc1cc(C2(c3ccc(O)c(CC=C)c3)CCCCC2)ccc1O | 6.97 | –
20 | C=CCc1cc(C(=C(Cl)Cl)c2ccc(O)c(CC=C)c2)ccc1O | 6.17 | –
21 | C=CCc1cc(C(c2ccc(O)c(CC=C)c2)c2ccccn2)ccc1O | 5.41 | –
22 | C=CCc1cc(/C(CC)=C(\CC)c2ccc(O)c(CC=C)c2)ccc1O | 6.74 | –
23 | C=CCc1cc(-c2ccc(O)c(CC=C)c2)ccc1O | 5.21 | –
24 | C=CCc1cc(Cc2ccc(O)c(CC=C)c2)ccc1O | 5.38 | –

Row | SMILES | logP [1] | further results
25 | CCCc1ccc(O)c(-c2cc(CCC)ccc2O)c1 | 5.76 | –
26 | CCCc1ccc(O)c(-c2ccc(O)c(CCC)c2)c1 | 5.97 | IC50 [2]: 18.2 µM; IC50 [3]: 30.4 µM; IC50 [4]: 30.8 µM
27 | C=CCc1cc(-c2cccc(CC=C)c2O)ccc1O | 4.98 | –
28 | COc1ccc(-c2cc(/C=C/C=O)ccc2O)cc1/C=C/C=O | 4.34 | –
29 | C=CCc1ccc(O)c(-c2ccc(O)c(CC(O)CO)c2)c1 (centres undefined) | 3.08 | IC50 [2]: 100 µM; IC50 [3]: 90.4 µM; IC50 [4]: 25.3 µM
30 | C=CCc1cc(/C=N\C2CCCCC2)c(O)c(-c2ccc(O)c(CC=C)c2)c1 | 6.67 | –
31 | C=CCc1cc(CN2CCOCC2)c(O)c(-c2cc(CC=C)c(O)c(CN3CCOCC3)c2)c1 | 3.95 | IC50 [5]: > 40 µM; IC50 [6]: > 40 µM
32 | C=CCc1cc(CN2CCC(O)CC2)c(O)c(-c2cc(CC=C)c(O)c(CN3CCC(O)CC3)c2)c1 | 2.31 | IC50 [5]: > 40 µM; IC50 [6]: 25.5 µM
33 | C=CCc1ccc(O)c(-c2ccc3oc(C)cc3c2)c1 | 4.79 | IC50 [2]: 67.9 µM; IC50 [3]: 71.5 µM; IC50 [4]: 107 µM
34 | C=CCc1cc(NC(=O)CCl)c(O)c(-c2cc(CC=C)c(O)c(NC(=O)CCl)c2)c1 | 4.22 | IC50 [2]: 21.6 µM; IC50 [3]: 29.3 µM; IC50 [4]: 19.1 µM
35 | CCCc1ccc(O)c(-c2ccc3oc(C)cc3c2)c1 | 5.27 | IC50 [2]: 73.9 µM; IC50 [3]: 61.9 µM; IC50 [4]: 88.3 µM
36 | C=CCc1cc(CN2CCSCC2)c(O)c(-c2cc(CC=C)c(O)c(CN3CCSCC3)c2)c1 | 5.03 | IC50 [5]: > 40 µM; IC50 [6]: > 40 µM
37 | C=CCc1cc(/C=N\CCCCCC)c(O)c(-c2ccc(O)c(CC=C)c2)c1 | 7.22 | –
38 | CCCc1cc(C)c(O)c(-c2cc(C)c(O)c(CCC)c2)c1 | 6.51 | IC50 [2]: 26.2 µM; IC50 [3]: 29.2 µM; IC50 [4]: 34.5 µM
39 | C=CCc1cc(N=O)c(O)c(-c2cc(CC=C)c(O)c(N=O)c2)c1 | 4.45 | IC50 [2]: > 128 µM; IC50 [3]: > 128 µM; IC50 [4]: > 128 µM
40 | C=CCc1cc(-c2ccc3c(c2)OCCO3)ccc1OC | 4.05 | –
41 | C=CCc1cc(/C=N\c2ccc(N)cc2)c(O)c(-c2ccc(O)c(CC=C)c2)c1 | 5.54 | –
42 | C=CCc1cc(CN2CCC(N)CC2)c(O)c(-c2cc(CC=C)c(O)c(CN3CCC(N)CC3)c2)c1 | 2.79 | IC50 [5]: 17 µM; IC50 [6]: 9.1 µM
43 | C=CCc1ccc(O)c(-c2cc(CC=C)c3oncc3c2)c1 | 4.78 | –
44 | C=CCc1cc(CN2CCN(C)CC2)c(O)c(-c2cc(CC=C)c(O)c(CN3CCN(C)CC3)c2)c1 | 4.04 | IC50 [5]: > 40 µM; IC50 [6]: > 40 µM
45 | C=CCc1cc(/C=N\c2ccccc2)c(O)c(-c2ccc(O)c(CC=C)c2)c1 | 6.47 | –
46 | C=CCc1ccc(O)c(-c2ccc3c(c2)CC(C)O3)c1 (centres undefined) | 4.65 | IC50 [2]: 126 µM; IC50 [3]: 116 µM; IC50 [4]: 126 µM
47 | C=CCc1cc(/C=N/O)c(O)c(-c2ccc(O)c(CC=C)c2)c1 | 5.35 | –
48 | C=CCc1cc(N)c(O)c(-c2cc(N)c(O)c(CC=C)c2)c1 | 3.62 | IC50 [2]: > 128 µM; IC50 [3]: > 128 µM; IC50 [4]: > 128 µM

Row | SMILES | logP [1] | further results
49 | C=CCc1cc(CN(C)C)c(O)c(-c2cc(CC=C)c(O)c(CN(C)C)c2)c1 | 4.26 | IC50 [2]: 31.6 µM; IC50 [3]: 60.8 µM; IC50 [4]: 47.5 µM
50 | OCC(O)Cc1ccc(O)c(-c2ccc(O)c(CC(O)CO)c2)c1 (centres undefined) | 1.16 | IC50 [2]: > 128 µM; IC50 [3]: > 128 µM; IC50 [4]: > 128 µM
51 | C=CCc1ccc(O)c(-c2ccc(O)c(CC(CO)OC)c2)c1 (centres undefined) | 3.7 | IC50 [7]: > 40 µM; IC50 [8]: > 40 µM; IC50 [9]: > 40 µM
52 | C=CCc1cc(NC(C)=O)c(O)c(-c2cc(CC=C)c(O)c(NC(C)=O)c2)c1 | 3.09 | IC50 [2]: > 128 µM; IC50 [3]: > 128 µM; IC50 [4]: > 128 µM
53 | CCCc1ccc(O)c(-c2ccc3c(c2)CC(C)O3)c1 (centres undefined) | 5.13 | IC50 [2]: 72.9 µM; IC50 [3]: 96.1 µM; IC50 [4]: 122 µM
54 | C=CCc1cc(-c2ccc3c(c2)OCCO3)ccc1O | 3.98 | –
55 | C=CCc1cc(-c2ccc3c(c2)OCO3)ccc1O | 4.36 | –
56 | C=CCc1cc(/C=N/O)c(O)c(-c2cc(/C=N/O)c(O)c(CC=C)c2)c1 | 5.49 | –
57 | C=CCc1ccc(O)c(-c2cc(CC=C)c(O)c(C(C)(C)C)c2)c1 | 6.43 | IC50 [2]: 32.5 µM; IC50 [3]: 25.7 µM; IC50 [4]: 31.1 µM
58 | C=CCc1cc(-c2cc(CC=C)c(O)c([N+](=O)[O-])c2)c(O)c([N+](=O)[O-])c1 | 4.57 | IC50 [2]: > 128 µM; IC50 [3]: > 128 µM; IC50 [4]: > 128 µM
59 | C=CCc1cc(/C=N/Nc2ccccc2)c(O)c(-c2ccc(O)c(CC=C)c2)c1 | 7.76 | –
60 | C=CCc1ccc(O)c(-c2cc(/C=N/O)c(O)c(CC=C)c2)c1 | 5.14 | –
61 | C=CCc1ccc(O)c(-c2cc(/C=C3\SC(=O)NC3=O)c(O)c(CC=C)c2)c1 | 4.27 | –
62 | C=CCc1ccc(O)c(-c2cc(/C=C(\C#N)C(=O)OCC)c(O)c(CC=C)c2)c1 | 5.23 | –
63 | C=CCc1cc(/C=C2\SC(=O)NC2=O)c(O)c(-c2cc(/C=C3\SC(=O)NC3=O)c(O)c(CC=C)c2)c1 | 3.74 | –
64 | C=CCc1cc(/C=C(\C#N)C(=O)OCC)c(O)c(-c2ccc(O)c(CC=C)c2)c1 | 5.44 | –
65 | C=CCc1cc(/C=N/CCN)c(O)c(-c2ccc(O)c(CC=C)c2)c1 | 3.57 | –
66 | C=CCc1cc(/C=C2\SC(=O)NC2=O)c(O)c(-c2ccc(O)c(CC=C)c2)c1 | 4.48 | –
67 | C=CCc1ccc(OC)c(-c2ccc(OC)c(CC=C)c2)c1 | 5.35 | –
68 | C=CCc1ccc(OC)c(-c2ccc(O)c(CC=C)c2)c1 | 5.28 | –
69 | C=CCc1ccc(Oc2cc(CC=C)ccc2O)cc1 [ISOMAGNOLOL] | 4.82 | –
70 | C=CCc1ccc(O)c(-c2cc(CC=C)ccc2O)c1 [MAGNOLOL] | 4.8 | –
71 | C=CCc1ccc(O)c(-c2ccc(OC)c(CC=C)c2)c1 [METHYLHONOKIOL] | 5.07 | –
